Data set [1] has as its system Pseudomonas putida. Kind of data set: Antibacterial activity against ampicillin-resistant Pseudomonas putida MTCC 1072 at 64 mg/ml after 16 hrs by disk diffusion test. The class given is functional. Further details: dose or concentration left out as unconfirmed. The note with it: MTCC 1072, 16 h, read-out: IZ.
In data set [2] the test system is Staphylococcus aureus. Briefly: Antibacterial activity against Staphylococcus aureus MTCC 1144 after 12 to 16 hrs by turbidity assay. The class given is functional. In outline: (§1)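 Broth dilution MIC in LB broth. Tubes inoculated, incubated 12–16 h and scored by eye for turbidity (growth) versus clear (no growth).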
Data set [3] deals with Staphylococcus aureus. Briefly: Antibacterial activity against Staphylococcus aureus MTCC 1144 at 64 mg/ml after 16 hrs by disk diffusion test. The class given is functional. The note with it: MTCC 1144, 16 h, read-out: IZ. In outline:
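Disk diffusion (zone of inhibition). Bacterial isolate spread evenly over an agar plate. A filter disk carrying a known amount of compound was placed on the surface and the compound left to diffuse. The inhibition zone in the lawn was read after 16 h incubation.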
Background: A growth-free zone around the sample is the usual read-out of agar diffusion tests.

The test system of data set [4] is Pseudomonas putida. Kind of data set: Antibacterial activity against ampicillin-resistant Pseudomonas putida MTCC 1072 after 12 to 16 hrs by turbidity assay. The class given is functional. In outline: as §1
In data set [5] the test system is Human immunodeficiency virus 1. Kind of data set: Antiviral activity against HIV1 infected in human CEM cells assessed as protection against virus-induced cytopathic effect after 6 days by XTT assay. The class given is functional, organism-based. The note with it: Human immunodeficiency virus 1, CCRF-CEM, 144 h. In outline:
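CEM T4 lymphocytes received serially diluted compounds (DMSO stock diluted 1:100 in medium, 1:200 final dilution), then HIV-1. Incubated 6 days at 37 °C, 5% CO2. Formazan read spectrophotometrically after XTT, with microscopic check for viable cells. EC50 is the concentration giving 50% protection against the HIV cytopathic effect. AZT-treated wells served as positive control.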
Background: Damage to the host cells serves as the signal in cytopathic effect assays.

For data set [6], the system named is Pseudomonas putida. Kind of data set: Antibacterial activity against ampicillin-resistant Pseudomonas putida MTCC 1072 at 128 mg/ml after 16 hrs by disk diffusion test. The note with it: MTCC 1072, 16 h, read-out: IZ. It counts as functional. Set-up: dose or concentration left out as unconfirmed.
The subject of another data set is CCRF-CEM. Kind of data set: Cytotoxicity against […] human CEM cells after 6 days by XTT assay. It counts as cell-based. The note with it: 144 h. In outline:
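Uninfected CEM cultures given serial compound dilutions (DMSO, 1:200 final dilution). Incubated 6 days at 37 °C, 5% CO2, then read by XTT formazan. IC50 is the molar concentration causing 50% inhibition of cell growth.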

For data set [7], the system named is Escherichia coli. Kind of data set: Antibacterial activity against Escherichia coli MTCC 41 after 12 to 16 hrs by turbidity assay. The class given is functional. In outline: as §1
For the next data set, the system named is Vero. Briefly: Cytotoxicity against african green monkey Vero cells assessed as loss of monolayer present around the plaques. The note with it: Chlorocebus sabaeus. The class given is cell-based. In outline:
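Vero monolayers in serial-dilution trays with HSV-1, run in triplicate, 6 h at 37 °C, 5% CO2. Cells fixed with 3.7% formaldehyde and examined visually. IC50 is the concentration giving about 50% loss of the monolayer around HSV-1 plaques.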

For data set [8], the system named is Escherichia coli. Briefly: Antibacterial activity against Escherichia coli MTCC 41 at 64 mg/ml after 16 hrs by disk diffusion test. The class given is functional. Further details: dose or concentration left out as unconfirmed. Particulars: MTCC 41, 16 h, read-out: IZ.
Data set [9] relates to Staphylococcus aureus. Briefly: Antibacterial activity against Staphylococcus aureus MTCC 1144 at 128 mg/ml after 16 hrs by disk diffusion test. It counts as functional. Set-up: dose or concentration left out as unconfirmed. Particulars: MTCC 1144, 16 h, read-out: IZ.
The nature of data set [10]: Therapeutic index, ratio of IC50 for human CEM cells to EC50 for HIV1. The class given is cell-based, CCRF-CEM. Particulars: read-out: Ratio IC50/EC50. In outline:
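CEM T4 lymphocytes, with or without HIV-1, were incubated with serially diluted compounds (DMSO solution diluted 1:100 in medium; 1:200 final dilution after cells and virus were added) at 37 °C in 5% CO2 for 6 days. Controls were untreated and AZT-treated. Read-out was XTT formazan, measured spectrophotometrically plus microscopy. EC50 is 50% protection from cytopathic effect; IC50 is 50% growth inhibition in uninfected cultures.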

In a further data set the test system is Human alphaherpesvirus 1. Briefly: Antiviral activity against HSV1 infected in african green monkey Vero cells after 6 hrs by plaque reduction assay. It counts as functional. Further details: scale not given: the % may be the effect or the level left. In outline:
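Modified plaque reduction in 96-well trays with no thickening overlay. Compounds dissolved in DMSO and diluted into medium, then serially diluted and added in triplicate to confluent Vero monolayers. Titred HSV-1 added in medium with 10% calf serum. Incubated 6 h at 37 °C, 5% CO2. Cells fixed with 3.7% formaldehyde and examined visually. The end-point concentration was taken from the dilution series.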
(In a plaque reduction assay, fewer plaques than in the control indicate reduced infectivity or spread.)

Data set [11] deals with Escherichia coli. Briefly: Antibacterial activity against Escherichia coli MTCC 41 at 128 mg/ml after 16 hrs by disk diffusion test. Further details: dose or concentration left out as unconfirmed. It counts as functional. Particulars: MTCC 41, 16 h, read-out: IZ.

The term MIC denotes the lowest concentration that inhibits growth of the organism. One may read the EC50 as the concentration needed to bring the measured effect to its halfway point. As a reminder, the IC50 is the midpoint of a concentration-inhibition curve.

Values after ≈ are worked out from the molar mass of the structure shown.

Turning to `S=c1[nH]c(=S)c2c3c(sc2[nH]1)CCCC3`, the zone of inhibition with Pseudomonas putida [1] was less than 1 mm; in the data set with Pseudomonas putida [6], greater than 3 mm; in the data set with Escherichia coli [8], greater than 3 mm; with Staphylococcus aureus [9], greater than 3 mm; with Escherichia coli [11], greater than 3 mm. Further, the minimal inhibitory concentration (MIC) in the data set with Staphylococcus aureus [2] was 128 µg/mL (≈ 503 µM); against Pseudomonas putida [4], 128 µg/mL (≈ 503 µM); in the data set with Escherichia coli [7] it was 64 µg/mL (≈ 252 µM). Further, the zone of inhibition at 64000 µg/mL in the data set on Staphylococcus aureus [3] is less than 1 mm. In data set [5], the EC50 is greater than 100 µM. The results for the IC50 in the data set with CCRF-CEM and in the data set on Vero were 6.5 µM and 0.07 µM, respectively. For the same molecule, the selectivity ratio in [10] was greater than 15.4. In the data set with Human alphaherpesvirus 1, this molecule gave an Activity of 0%.
In the case of `S=c1[nH]c(=S)c2c3c(sc2[nH]1)CCCCC3`, the zone of inhibition with Pseudomonas putida [1] is greater than 2 mm; with Pseudomonas putida [6], greater than 3 mm; in the data set on Escherichia coli [8], greater than 3 mm; in the data set with Staphylococcus aureus [9] it was greater than 2 mm; with Escherichia coli [11], greater than 3 mm. The MIC in the data set with Staphylococcus aureus [2] was greater than 128 µg/mL; against Pseudomonas putida [4], 128 µg/mL (≈ 477 µM); with Escherichia coli [7] it was 64 µg/mL (≈ 238 µM). In the data set on Staphylococcus aureus [3], the zone of inhibition at 64000 µg/mL was greater than 2 mm. In addition, the EC50 in [5] was greater than 100 µM. Moreover, the IC50 with CCRF-CEM came out at 5.25 µM; in the data set with Vero it was 0.09 µM. The selectivity ratio in [10] is greater than 19.1. For the same molecule, the Activity in the data set with Human alphaherpesvirus 1 is recorded as 0%.
As for `CSc1nc2sc3c(c2c(=S)[nH]1)CCCC3`, the zone of inhibition is less than 1 mm in the data set on Pseudomonas putida [1]; greater than 3 mm with Pseudomonas putida [6]; less than 1 mm with Escherichia coli [8]; greater than 3 mm with Staphylococcus aureus [9]; greater than 3 mm in the data set with Escherichia coli [11]. The MIC against Staphylococcus aureus [2], in the data set on Pseudomonas putida [4] and against Escherichia coli [7] was 128 µg/mL (≈ 477 µM) in each case. In the data set with Staphylococcus aureus [3], the zone of inhibition at 64000 µg/mL is less than 1 mm. Further, in data set [5], the concentration for a half-maximal effect (EC50) was greater than 100 µM. Further, the values for the IC50 with CCRF-CEM and in the data set on Vero were greater than 100 µM and 0.64 µM, respectively. In addition, in data set [10], the selectivity ratio was greater than 1. In the data set on Human alphaherpesvirus 1, this molecule had an Activity of 0%.
As to `CSc1nc2sc3c(c2c(=S)[nH]1)CCCCC3`, the zone of inhibition with Pseudomonas putida [1] is less than 1 mm; in the data set with Pseudomonas putida [6], greater than 3 mm; in the data set with Escherichia coli [8], less than 1 mm; with Staphylococcus aureus [9], greater than 3 mm; in the data set with Escherichia coli [11], greater than 3 mm. The MIC with Staphylococcus aureus [2], against Pseudomonas putida [4] and with Escherichia coli [7] was 128 µg/mL (≈ 453 µM) each time. In addition, the zone of inhibition at 64000 µg/mL in the data set on Staphylococcus aureus [3] is greater than 2 mm. Moreover, in data set [5], the EC50 was greater than 100 µM. The half-inhibitory concentration (IC50) in the data set on CCRF-CEM was greater than 100 µM; in the data set with Vero, 0.45 µM. Also, the selectivity ratio in [10] was greater than 1. Also, the Activity with Human alphaherpesvirus 1 was found to be 0%.
In the case of `OC[C@H]1O[C@@H](Sc2nc3sc4c(c3c(=S)[nH]2)CCCCC4)[C@H](O)[C@@H](O)[C@H]1O`, the EC50 in data set [5] is greater than 100 µM. The IC50 in the data set with CCRF-CEM is greater than 100 µM; with Vero, 0.38 µM. For the same molecule, the selectivity ratio in data set [10] is greater than 1. In addition, the Activity in the data set on Human alphaherpesvirus 1 is listed as 0%.
For the molecule `S=c1c2c3c(sc2nc2n(-c4ccccc4)nc(-c4ccccc4)n12)CCCC3`, the zone of inhibition is less than 1 mm in the data set with Pseudomonas putida [1]; greater than 3 mm in the data set with Pseudomonas putida [6]; less than 1 mm in the data set on Escherichia coli [8]; greater than 3 mm in the data set with Staphylococcus aureus [9]; greater than 3 mm in the data set on Escherichia coli [11]. The MIC against Staphylococcus aureus [2], in the data set with Pseudomonas putida [4] and against Escherichia coli [7] was 128 µg/mL (≈ 309 µM) each time. The zone of inhibition at 64000 µg/mL with Staphylococcus aureus [3] was less than 1 mm.
As to `CC(=O)c1nn(-c2ccc([N+](=O)[O-])cc2)c2nc3sc4c(c3c(=S)n12)CCCC4`, the zone of inhibition in the data set with Pseudomonas putida [1] is greater than 2 mm; with Pseudomonas putida [6], greater than 3 mm; in the data set with Escherichia coli [8], greater than 3 mm; in the data set with Staphylococcus aureus [9], greater than 2 mm; with Escherichia coli [11], greater than 3 mm. The MIC against Staphylococcus aureus [2] was greater than 128 µg/mL; against Pseudomonas putida [4], 128 µg/mL (≈ 301 µM); with Escherichia coli [7] it was 64 µg/mL (≈ 150 µM). In the data set on Staphylococcus aureus [3], the zone of inhibition at 64000 µg/mL is greater than 2 mm.
As to `CCOC(=O)c1nn(-c2ccc(C)cc2)c2nc3sc4c(c3c(=S)n12)CCCC4`, the zone of inhibition with Pseudomonas putida [1] is less than 1 mm; in the data set with Pseudomonas putida [6], greater than 3 mm; in the data set with Escherichia coli [8], less than 1 mm; in the data set on Staphylococcus aureus [9], greater than 3 mm; with Escherichia coli [11] it was greater than 3 mm. Further, the MIC against Staphylococcus aureus [2], against Pseudomonas putida [4] and against Escherichia coli [7] was 128 µg/mL (≈ 301 µM) in each case. The zone of inhibition at 64000 µg/mL with Staphylococcus aureus [3] is greater than 2 mm.
